Results published in PubChem BioAssay AID623954 (The Scripps Research Institute Molecular Screening Center, 2012).
Activity calls are given as the source filed them.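 The calls were made as follows: active = recombinant frequency cut at least fourfold versus the solvent-only control; inactive = reduction in recombinant frequency below fourfold.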

What follows are compounds tested on E. coli recBCD-deletion with H. pylori AddAB/RecA, Hfr recombination, colony count (assay: Hfr recombinant frequency reduction – colony formation, p(addAB), p(recA), 100 µM, counter-screen for AddAB inhibitor project, late-stage follow-up (AID 623954)). Conditions: at 100 µM; hits give high values.
In short: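 system = ΔrecBCD E. coli with H. pylori AddAB/RecA plasmids | benchmarks = DMSO vehicle as reference control | probe or stimulus = HfrH E. coli donor mixed 1:10 with recipient | repeats = duplicate experiments | technique = colony counts of His+ StrR recombinants on selective plates | compound = single dose of 100 µM compound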
`N#Cc1c(NC(=O)c2ccc([N+](=O)[O-])o2)sc2c1CCC2` was tested, and the fold reduction of recombinant frequency was 20. `CCn1cc(C(=O)O)c(=O)c2cc(F)c(N3CCN(C(=S)Nc4cccc(C(F)(F)F)c4)CC3)cc21` showed a fold reduction of recombinant frequency of 8. `CNC(=O)c1c(NC(=O)c2nc(SCc3ccccc3)ncc2Cl)sc2c1CCCC2` was tested, and the fold reduction of recombinant frequency was 2 (inactive).
